Results reported in ChEMBL document CHEMBL4265879, “Novel, potent, selective and brain penetrant vasopressin 1b receptor antagonists” (Bioorg Med Chem Lett, 2018).

Tests used:
[1] = target: T1, Vasopressin V1b receptor (Homo sapiens, UniProt P47901); test: Displacement of [3H]AVP from human vasopressin V1b receptor expressed in CHO cell membranes after 60 mins by TopCount microplate scintillation counting method
T1 sequence (P47901 whole entry): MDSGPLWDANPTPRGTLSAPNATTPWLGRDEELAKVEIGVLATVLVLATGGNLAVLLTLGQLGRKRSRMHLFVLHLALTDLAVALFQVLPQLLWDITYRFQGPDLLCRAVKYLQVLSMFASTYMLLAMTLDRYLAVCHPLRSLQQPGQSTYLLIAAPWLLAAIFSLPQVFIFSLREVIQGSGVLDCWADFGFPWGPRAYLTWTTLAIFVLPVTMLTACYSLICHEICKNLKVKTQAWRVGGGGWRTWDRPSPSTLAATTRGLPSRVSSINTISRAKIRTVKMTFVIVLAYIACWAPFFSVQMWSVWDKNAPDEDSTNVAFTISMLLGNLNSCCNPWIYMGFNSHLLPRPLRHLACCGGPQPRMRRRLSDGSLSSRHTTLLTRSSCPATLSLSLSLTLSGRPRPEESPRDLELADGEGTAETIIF

[2] = Intrinsic clearance in human liver microsomes; type: ADME, microsome; details: read-out: CLH
Procedure, shortened: (§1)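 Intrinsic clearance was measured in human and rat liver microsomes, in µL/min/mg. Values are means of at least two experiments.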

[3] = Intrinsic clearance in rat liver microsomes; type: ADME, microsome; details: read-out: CLH; procedure, shortened: as §1
[4] = species: Homo sapiens; test: Selectivity index, ratio of Ki for human vasopressin V1a receptor to Ki for human vasopressin V1b receptor
Procedure, shortened: (§2)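 Selectivity was calculated from human receptor Ki values as Ki hOT/Ki hV1b or Ki hV1a/Ki hV1b. Each Ki is the mean of at least two experiments (MSR 2.8).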

[5] = species: Homo sapiens; test: Selectivity index, ratio of Ki for human oxytocin receptor to Ki for human vasopressin V1b receptor; procedure, shortened: as §2
[6] = Elimination half life in rat at 2 mg/kg, iv; type: ADME, organism-based; details: in vivo, read-out: beta t1/2 (converted)
Procedure, shortened: (§3)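 Rat PK after a 2 mg/kg intravenous dose. Plasma clearance (L/h/kg), terminal half-life (h) and steady-state volume of distribution (L/kg) were derived.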

[7] = Volume of distribution at steady state in rat at 2 mg/kg, iv; type: ADME, organism-based; details: in vivo, read-out: Vdss; procedure, shortened: as §3
[8] = Clearance in rat plasma at 2 mg/kg, iv; type: ADME, organism-based; procedure, shortened: as §3
[9] = Oral bioavailability in rat at 5 mg/kg; type: ADME, organism-based; details: in vivo
Procedure, shortened: (§4)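 Rat oral dosing, at 10 or 5 mg/kg depending on compound. Oral bioavailability (%) was calculated.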

[10] = Ratio of AUC in rat brain to plasma at 10 mg/kg, ip measured after 8 hrs; type: ADME, organism-based; details: read-out: Ratio AUC
Procedure, shortened: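 Rats were dosed 10 mg/kg intraperitoneally. Brain and plasma AUC were taken over an 8 h period, and the brain:plasma ratio was calculated from them.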

[11] = target: Cytochrome P450 3A4 (Homo sapiens, UniProt P08684); test: Inhibition of CYP3A4 in human liver microsomes in presence of NADPH and Luciferin BE 50; type: ADME
Chain of Cytochrome P450 3A4 (P08684 whole entry): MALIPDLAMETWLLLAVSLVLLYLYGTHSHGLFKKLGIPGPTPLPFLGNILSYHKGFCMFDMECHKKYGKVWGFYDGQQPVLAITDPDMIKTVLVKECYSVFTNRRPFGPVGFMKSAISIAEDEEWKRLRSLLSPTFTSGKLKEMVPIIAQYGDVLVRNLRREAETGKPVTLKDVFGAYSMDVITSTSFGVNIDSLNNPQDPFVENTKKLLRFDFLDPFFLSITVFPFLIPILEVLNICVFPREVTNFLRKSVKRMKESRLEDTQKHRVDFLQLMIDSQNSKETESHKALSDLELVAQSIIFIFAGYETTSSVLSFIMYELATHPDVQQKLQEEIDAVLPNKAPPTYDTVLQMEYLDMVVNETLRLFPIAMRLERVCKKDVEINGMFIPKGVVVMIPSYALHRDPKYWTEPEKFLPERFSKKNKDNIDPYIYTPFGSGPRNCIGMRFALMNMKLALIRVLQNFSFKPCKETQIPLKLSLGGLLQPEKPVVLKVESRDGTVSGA
Procedure, shortened: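 CYP3A4 inhibition by co-incubation in human liver microsomes with NADPH and luciferin-BE substrate, with 0.03 mg/mL noted. Result expressed as IC50.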

[12] = Oral bioavailability in rat at 10 mg/kg; type: ADME, organism-based; details: in vivo; procedure, shortened: as §4

| SMILES | Ki [1] [nM] | microsomal CLint [2] [µL/min/mg] | microsomal CLint [3] [µL/min/mg] | Ratio Ki [4] | Ratio Ki [5] | other results |
| --- | --- | --- | --- | --- | --- | --- |
| COc1ccccc1C1(N2CCN(c3cccnc3)CC2)C(=O)N(S(=O)(=O)c2ccccc2OC)c2ccc(Cl)cc21 (configuration not stated) | 47 | 93 | 442 |  |  |  |
| COc1ccc(S(=O)(=O)N2C(=O)C(c3cccnc3OC)(N3CCNC(=O)C3)c3cc(Cl)ccc32)c(OC)c1 (configuration not stated) | 1340 |  |  |  |  |  |
| CCOc1nc(Cl)ccc1C1(N2CCN(c3ccnc(C)c3)CC2)C(=O)N(S(=O)(=O)c2ccc(OC)cn2)c2ccc(C#N)cc21 (single isomer, unassigned; (+)) [listing 1 of 2 here] |  |  |  | 78 | 65 |  |
| COc1ccc(S(=O)(=O)N2C(=O)C(c3cccnc3OC)(N3CCN(c4cccnc4)CC3)c3cc(Cl)ccc32)c(OC)c1 (configuration not stated) | 45 | 19 | 84 | 0.1 |  |  |
| COc1ccc(S(=O)(=O)N2C(=O)C(c3ccccc3OC)(N3CCN(c4ccncc4)CC3)c3cc(C#N)ccc32)c(OC)c1 (configuration not stated) | 58.5 | 43 | 296 |  |  |  |
| CCOc1nc(Cl)ccc1C1(N2CCN(c3ccncc3)CC2)C(=O)N(S(=O)(=O)c2ccc(OC)cc2OC)c2ccc(C#N)cc21 (configuration not stated) | 45 | 23 |  |  |  |  |
| COc1ccc(S(=O)(=O)N2C(=O)C(c3cccnc3OC)(N3CCN(C)C(=O)C3)c3cc(Cl)ccc32)c(OC)c1 (configuration not stated) | 192 | 99 | 113 |  |  |  |
| COc1ccc(S(=O)(=O)N2C(=O)C(c3cccnc3OC)(N3CCN(c4cccnc4)C(=O)C3)c3cc(Cl)ccc32)c(OC)c1 (configuration not stated) | 82 | 196 | 291 | 1 |  |  |
| COc1ccc(S(=O)(=O)N2C(=O)C(c3cccnc3OC)(N3CCN(C)C(=O)[C@H]3C)c3cc(Cl)ccc32)c(OC)c1 (some centres not stated) | 41 | 51 | 78 | 1 |  |  |
| CCOc1ncccc1C1(N2CCN(c3ccncc3)CC2)C(=O)N(S(=O)(=O)c2ccc(OC)cc2OC)c2ccc(C#N)cc21 (configuration not stated) | 84 | 77 | 168 |  |  |  |
| CCOc1ccccc1C1(N2CCN(c3ccncc3)CC2)C(=O)N(S(=O)(=O)c2ccc(OC)cc2OC)c2ccc(C#N)cc21 (configuration not stated) | 36 | 43 | 83 |  |  |  |
| COc1ccccc1C1(N2CCN(c3cccnc3)CC2)C(=O)N(S(=O)(=O)c2ccccc2)c2ccc(Cl)cc21 (configuration not stated) | 233 |  |  |  |  |  |
| CCOc1nc(Cl)ccc1C1(N2CCN(c3ccnc(C)c3)CC2)C(=O)N(S(=O)(=O)c2ccc(OC)cn2)c2ccc(C#N)cc21 (racemic) [listing 2 of 2 here] |  |  |  | 125 | 69 |  |
| COc1ccc(S(=O)(=O)N2C(=O)C(c3ccccc3OC)(N3CCN(c4cccnc4)CC3)c3cc(Cl)ccc32)cc1 (configuration not stated) | 104 |  |  |  |  |  |

Continued, in another order:

| Ki [1] [nM] | microsomal CLint [2] [µL/min/mg] | microsomal CLint [3] [µL/min/mg] | Ratio Ki [4] | Ratio Ki [5] | SMILES | other results |
| --- | --- | --- | --- | --- | --- | --- |
| 13 | 50 | 58 | 2 | 2 | COc1ccc(S(=O)(=O)N2C(=O)C(c3cc(OC)ccc3OC)(N3CCN(c4ccncc4)CC3)c3cc(C#N)ccc32)c(OC)c1 (configuration not stated) |  |
| 8 | 360 | 359 | 3 | 10 | COc1ccccc1C1(N2CCN(c3cccnc3)CC2)C(=O)N(S(=O)(=O)c2cccc3cccnc23)c2ccc(Cl)cc21 (configuration not stated) |  |
| 32 | 93 | 118 |  | 15 | CCOc1ccc(OC)cc1C1(N2CCN(c3ccncc3)CC2)C(=O)N(S(=O)(=O)c2ccc(OC)cc2)c2ccc(C#N)cc21 (configuration not stated) |  |
| 2 | 45 | 290 | 216 | 230 | CCOc1ccc(OC)cc1C1(N2CCN(c3ccncc3)CC2)C(=O)N(S(=O)(=O)c2ccc(OC)cn2)c2ccc(C#N)cc21 (configuration not stated) |  |
| 15.2 | 554 | 156 | 0.5 | 2 | COc1ncccc1C1(N2CCN(c3cccnc3)CC2)C(=O)N(S(=O)(=O)c2cccc3cccnc23)c2ccc(Cl)cc21 (configuration not stated) |  |
| 9 | 131 | 119 | 39 | 21 | CCOc1ccc(OC)cc1C1(N2CCN(c3ccncc3)CC2)C(=O)N(S(=O)(=O)c2ccc(F)c3cccnc23)c2ccc(C#N)cc21 (configuration not stated) |  |
| 0.9 | 7 | 22 |  |  | CCOc1nc(Cl)ccc1C1(N2CCN(c3ccnc(C)c3)CC2)C(=O)N(S(=O)(=O)c2ccc(OC)cn2)c2ccc(C#N)cc21 (single isomer, unassigned; (+)) [listing 2 of 2 here] | half-life [6]: > 6 h; Vd [7]: 12 L/kg; clearance [8]: 15 mL/min/kg; bioavailability [9]: 37%; Kp at 8 h [10]: 1; IC50 [11]: 2000 nM |
| 21 | 23 | 41 | 21 | 6 | CCOc1ccc(OC)cc1C1(N2CCN(c3ccncc3)CC2)C(=O)N(S(=O)(=O)c2ccc(OC)cc2OC)c2ccc(C#N)cc21 (configuration not stated) | half-life [6]: 3.4 h; Vd [7]: 2.9 L/kg; clearance [8]: 11.7 mL/min/kg; bioavailability [12]: 22%; Kp at 8 h [10]: 1.1 |
| 10 | 63 | 34 | 34 | 3 | CCOc1cc(OC)ccc1C1(N2CCN(c3ccncc3)CC2)C(=O)N(S(=O)(=O)c2ccc(OC)cc2OC)c2ccc(C#N)cc21 (configuration not stated) |  |
| 30.2 | 326 | 113 | 0.9 | 3 | COc1ncccc1C1(N2CCN(c3cccnc3)CC2)C(=O)N(S(=O)(=O)c2cccc3cccnc23)c2ccc(C#N)cc21 (configuration not stated) |  |
| 1.1 | 39 | 63 | 325 | 201 | CCOc1nc(Cl)ccc1C1(N2CCN(c3ccncc3)CC2)C(=O)N(S(=O)(=O)c2ccc(OC)cn2)c2ccc(C#N)cc21 (configuration not stated) | IC50 [11]: 100 nM |
| 18 | 41 | 348 | 0.8 | 0.9 | COc1ccc(S(=O)(=O)N2C(=O)C(c3ccccc3OC)(N3CCN(c4cccnc4)CC3)c3cc(Cl)ccc32)c(OC)c1 (configuration not stated) |  |
| 1.3 |  |  |  |  | CCOc1nc(Cl)ccc1C1(N2CCN(c3ccnc(C)c3)CC2)C(=O)N(S(=O)(=O)c2ccc(OC)cn2)c2ccc(C#N)cc21 (racemic) [listing 1 of 2 here] | IC50 [11]: 1200 nM |
| 2 | 33 | 15 | 84 | 4 | CCOc1ccc(OC)cc1C1(N2CCN(c3ccncc3)CC2)C(=O)N(S(=O)(=O)c2ccc(OC)c3cccnc23)c2ccc(C#N)cc21 (configuration not stated) |  |
